# According to the M2OR odorant receptor database:
# Columns and labels:
# Details in all cases: stereoisomer not certain
# [1] = biological target: T1, UniProt Q8VGX8
# T1 sequence (whole entry): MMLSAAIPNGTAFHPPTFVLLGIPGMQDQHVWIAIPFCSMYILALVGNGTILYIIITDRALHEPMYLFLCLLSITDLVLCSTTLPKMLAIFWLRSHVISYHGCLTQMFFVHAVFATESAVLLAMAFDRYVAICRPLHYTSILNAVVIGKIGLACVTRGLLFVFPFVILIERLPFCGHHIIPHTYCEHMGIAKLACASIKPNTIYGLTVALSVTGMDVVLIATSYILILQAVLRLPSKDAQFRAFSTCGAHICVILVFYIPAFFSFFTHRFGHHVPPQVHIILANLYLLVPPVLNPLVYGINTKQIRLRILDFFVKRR
# Method in brief: (§1)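 Whether a receptor–molecule pair is responsive (active) rests on the original authors' judgment that its measured signal was statistically different from baseline. Pairs without that judgment are non-responsive (inactive). Sources used varied assay methods, commonly transient luciferase assays in mammalian cell lines.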
# [2] = biological target: T2, UniProt Q8VGY6
# T2 sequence (whole entry): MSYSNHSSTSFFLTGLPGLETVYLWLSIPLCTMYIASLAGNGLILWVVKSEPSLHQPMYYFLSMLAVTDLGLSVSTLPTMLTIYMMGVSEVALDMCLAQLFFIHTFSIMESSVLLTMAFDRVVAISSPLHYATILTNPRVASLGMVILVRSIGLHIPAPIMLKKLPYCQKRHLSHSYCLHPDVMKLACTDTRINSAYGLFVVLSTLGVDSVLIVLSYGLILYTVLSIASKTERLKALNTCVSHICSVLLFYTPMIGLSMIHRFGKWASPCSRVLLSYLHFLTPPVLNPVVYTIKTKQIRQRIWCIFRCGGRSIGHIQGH
# Method in brief: as §1
# [3] = biological target: T3, UniProt Q8VGZ2
# T3 sequence (whole entry): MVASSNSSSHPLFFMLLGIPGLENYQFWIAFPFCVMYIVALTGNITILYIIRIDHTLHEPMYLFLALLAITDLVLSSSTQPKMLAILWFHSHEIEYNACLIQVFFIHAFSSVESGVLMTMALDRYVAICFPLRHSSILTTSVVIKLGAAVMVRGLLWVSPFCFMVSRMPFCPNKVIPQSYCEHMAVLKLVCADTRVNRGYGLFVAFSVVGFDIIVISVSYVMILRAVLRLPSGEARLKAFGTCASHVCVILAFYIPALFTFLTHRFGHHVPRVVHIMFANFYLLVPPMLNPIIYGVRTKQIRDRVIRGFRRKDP
# Method in brief: as §1
# [4] = biological target: T4, UniProt Q8VGZ7
# T4 sequence (whole entry): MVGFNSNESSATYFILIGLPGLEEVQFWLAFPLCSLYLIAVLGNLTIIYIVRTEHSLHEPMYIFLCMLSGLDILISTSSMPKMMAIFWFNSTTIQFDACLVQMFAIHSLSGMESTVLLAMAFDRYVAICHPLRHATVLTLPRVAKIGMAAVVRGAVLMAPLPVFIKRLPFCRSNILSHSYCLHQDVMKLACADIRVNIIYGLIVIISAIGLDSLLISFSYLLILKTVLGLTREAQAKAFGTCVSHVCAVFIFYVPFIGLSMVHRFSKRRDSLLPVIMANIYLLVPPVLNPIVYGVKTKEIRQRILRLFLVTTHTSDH
# Method in brief: as §1
# [5] = biological target: T5, UniProt Q8VH10
# T5 sequence (whole entry): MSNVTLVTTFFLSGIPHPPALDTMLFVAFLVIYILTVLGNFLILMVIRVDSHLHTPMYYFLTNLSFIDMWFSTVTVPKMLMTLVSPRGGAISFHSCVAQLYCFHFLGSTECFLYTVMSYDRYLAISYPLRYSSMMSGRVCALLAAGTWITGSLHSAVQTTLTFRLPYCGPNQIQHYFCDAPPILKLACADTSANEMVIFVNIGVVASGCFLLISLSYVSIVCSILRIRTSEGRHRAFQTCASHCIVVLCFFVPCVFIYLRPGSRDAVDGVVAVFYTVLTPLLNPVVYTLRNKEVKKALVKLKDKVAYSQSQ
# Method in brief: as §1
# [6] = biological target: T6, UniProt Q8VH16
# T6 sequence (whole entry): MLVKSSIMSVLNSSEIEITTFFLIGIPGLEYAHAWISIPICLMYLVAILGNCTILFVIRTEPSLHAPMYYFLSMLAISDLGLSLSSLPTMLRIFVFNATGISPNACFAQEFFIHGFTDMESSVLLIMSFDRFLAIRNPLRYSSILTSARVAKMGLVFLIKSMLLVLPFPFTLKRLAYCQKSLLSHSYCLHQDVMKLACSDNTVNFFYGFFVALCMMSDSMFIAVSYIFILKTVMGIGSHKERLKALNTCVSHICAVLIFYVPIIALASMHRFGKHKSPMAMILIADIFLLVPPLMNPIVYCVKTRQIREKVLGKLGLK
# Method in brief: as §1
# [7] = biological target: T7, UniProt Q8VH18
# T7 sequence (whole entry): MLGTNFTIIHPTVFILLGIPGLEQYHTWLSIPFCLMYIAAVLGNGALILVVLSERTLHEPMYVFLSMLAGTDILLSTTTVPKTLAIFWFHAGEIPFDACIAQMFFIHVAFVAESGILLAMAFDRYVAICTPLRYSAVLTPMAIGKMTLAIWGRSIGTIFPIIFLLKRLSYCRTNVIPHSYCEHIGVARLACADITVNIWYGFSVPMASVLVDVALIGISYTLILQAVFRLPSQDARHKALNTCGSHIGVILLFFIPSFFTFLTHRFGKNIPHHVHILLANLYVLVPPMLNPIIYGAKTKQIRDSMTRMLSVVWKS
# Method in brief: as §1
# [8] = biological target: T8, UniProt Q8VH20
# T8 sequence (whole entry): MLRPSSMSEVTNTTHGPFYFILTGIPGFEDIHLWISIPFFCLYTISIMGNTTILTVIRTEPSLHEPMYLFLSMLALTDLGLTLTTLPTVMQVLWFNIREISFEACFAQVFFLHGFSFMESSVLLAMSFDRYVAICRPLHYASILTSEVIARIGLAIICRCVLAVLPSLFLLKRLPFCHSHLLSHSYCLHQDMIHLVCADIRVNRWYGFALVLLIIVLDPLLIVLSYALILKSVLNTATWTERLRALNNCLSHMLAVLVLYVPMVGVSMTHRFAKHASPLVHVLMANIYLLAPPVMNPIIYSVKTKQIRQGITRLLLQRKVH
# Method in brief: as §1
# [9] = biological target: T9, UniProt Q8VH21
# T9 sequence (whole entry): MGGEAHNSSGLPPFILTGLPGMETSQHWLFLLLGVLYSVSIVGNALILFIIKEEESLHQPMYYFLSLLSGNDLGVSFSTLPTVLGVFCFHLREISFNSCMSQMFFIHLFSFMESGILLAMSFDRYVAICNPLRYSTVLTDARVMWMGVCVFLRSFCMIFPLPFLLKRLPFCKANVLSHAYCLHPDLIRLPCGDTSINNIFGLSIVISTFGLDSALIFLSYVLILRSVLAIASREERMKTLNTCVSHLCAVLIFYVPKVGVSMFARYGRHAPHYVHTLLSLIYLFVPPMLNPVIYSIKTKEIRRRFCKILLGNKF
# Method in brief: as §1
# [10] = biological target: T10, UniProt Q920P1
# T10 sequence (whole entry): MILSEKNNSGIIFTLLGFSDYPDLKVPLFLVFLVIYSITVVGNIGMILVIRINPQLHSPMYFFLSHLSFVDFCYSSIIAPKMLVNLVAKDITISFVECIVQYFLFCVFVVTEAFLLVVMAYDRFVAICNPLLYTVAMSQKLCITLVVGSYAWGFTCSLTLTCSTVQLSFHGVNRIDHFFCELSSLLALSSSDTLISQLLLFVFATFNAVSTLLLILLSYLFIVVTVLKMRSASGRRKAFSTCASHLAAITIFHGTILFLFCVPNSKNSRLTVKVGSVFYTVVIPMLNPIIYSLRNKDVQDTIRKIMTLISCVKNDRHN
# Method in brief: as §1
# 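Note: active if original authors judged signal statistically different from baseline.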
Structure (SMILES),odorant receptor agonist call [1],odorant receptor agonist call [2],odorant receptor agonist call [3],odorant receptor agonist call [4],odorant receptor agonist call [5],odorant receptor agonist call [6],odorant receptor agonist call [7],odorant receptor agonist call [8],odorant receptor agonist call [9],odorant receptor agonist call [10]
CCCCCCCCC(=O)O,active,inactive,active,active,inactive,inactive,active,active,inactive,–
CC12CCC(CC1=O)C2(C)C (configuration not stated),inactive,inactive,inactive,inactive,inactive,inactive,–,inactive,inactive,–
CCCCCCCCS,inactive,inactive,inactive,inactive,inactive,inactive,–,inactive,inactive,–
CCOC(=O)C(C)C,inactive,inactive,inactive,inactive,inactive,inactive,–,inactive,inactive,–
CCCCCCCCCCO,inactive,inactive,inactive,inactive,inactive,inactive,–,inactive,inactive,–
CCC(=O)C(=O)CC,inactive,inactive,inactive,inactive,inactive,inactive,–,inactive,inactive,–
C=CCOC(=O)CCCCCC,inactive,inactive,inactive,inactive,inactive,inactive,–,inactive,inactive,–
O=C1Cc2ccccc2O1,inactive,inactive,inactive,inactive,inactive,inactive,–,inactive,inactive,–
CCCCCCCCO,inactive,inactive,inactive,inactive,inactive,inactive,active,inactive,inactive,–
CCCCCCCCCS,inactive,inactive,inactive,inactive,inactive,inactive,–,inactive,inactive,–
CCCCC(C)=O,inactive,inactive,inactive,inactive,inactive,inactive,–,inactive,inactive,–
CC(C)=CCCC(C)CCO (configuration not stated),inactive,inactive,inactive,inactive,inactive,inactive,–,inactive,inactive,–
CCCCCC=O,inactive,inactive,inactive,inactive,inactive,inactive,–,inactive,inactive,–
CCCCCCCO,inactive,inactive,inactive,inactive,inactive,inactive,inactive,inactive,inactive,–
CC(=O)OCC=C(C)C,inactive,inactive,inactive,inactive,inactive,inactive,–,inactive,inactive,–
CCCCC(=O)CC,inactive,inactive,inactive,inactive,inactive,inactive,–,inactive,inactive,–
CCCCCC1=C(C)CCC1=O,inactive,inactive,inactive,inactive,inactive,inactive,–,inactive,inactive,–
CCCCC(=O)O,inactive,inactive,inactive,inactive,inactive,inactive,–,inactive,active,–
CCCCCCOC(C)=O,inactive,inactive,inactive,inactive,inactive,inactive,–,inactive,inactive,–
CCCCCC(=O)CC,inactive,inactive,inactive,inactive,inactive,inactive,–,inactive,inactive,–
CCCCCCO,inactive,inactive,inactive,inactive,inactive,inactive,inactive,inactive,inactive,–
C=C(C)C1CCC(C)C(=O)C1 (configuration not stated),inactive,inactive,inactive,inactive,inactive,inactive,–,inactive,inactive,–
CCCCCCCCCO,inactive,inactive,inactive,inactive,inactive,inactive,active,inactive,inactive,–
CCCCCCC(C)=O,inactive,inactive,inactive,inactive,inactive,inactive,–,inactive,inactive,–

Structure (SMILES),odorant receptor agonist call [1],odorant receptor agonist call [2],odorant receptor agonist call [3],odorant receptor agonist call [4],odorant receptor agonist call [5],odorant receptor agonist call [6],odorant receptor agonist call [7],odorant receptor agonist call [8],odorant receptor agonist call [9],odorant receptor agonist call [10]
CCC(=O)O,inactive,inactive,inactive,inactive,inactive,inactive,–,inactive,inactive,–
CCCCCCCC(C)=O,inactive,inactive,inactive,inactive,inactive,inactive,–,inactive,inactive,–
CCCC(=O)C(C)=O,inactive,inactive,inactive,inactive,inactive,inactive,–,inactive,inactive,–
CCCCOC=O,inactive,inactive,inactive,inactive,inactive,inactive,–,inactive,inactive,–
O=C(c1ccccc1)c1ccccc1,inactive,inactive,inactive,inactive,inactive,inactive,–,inactive,inactive,–
CCCCCOC(=O)CCCCC,inactive,inactive,inactive,inactive,inactive,inactive,–,inactive,inactive,–
CCCCCCCCCC(=O)[O-].[H+],active,inactive,active,inactive,inactive,inactive,inactive,active,inactive,–
CC(=O)OCc1ccccc1,inactive,inactive,inactive,inactive,active,inactive,–,inactive,inactive,–
CC(=O)Oc1ccccc1,inactive,inactive,inactive,inactive,active,inactive,–,inactive,inactive,–
O=C1CCOc2ccccc21,inactive,inactive,inactive,inactive,inactive,inactive,–,inactive,inactive,–
COc1cc(C(=O)O)ccc1O,inactive,active,inactive,inactive,inactive,inactive,–,inactive,inactive,inactive
O=C(O)CCCCCC(=O)O,inactive,–,–,–,–,–,inactive,–,–,–
CCCCCCC(=O)OCCCC,–,–,inactive,inactive,–,inactive,–,inactive,inactive,–
CCCCCCC(=O)[O-].[H+],active,inactive,active,inactive,inactive,–,active,active,–,–
O=C([O-])CCCCC(=O)[O-].[H+].[H+],inactive,–,–,–,–,–,inactive,–,–,–
CC(C)=CCCC(C)=CCO,inactive,inactive,inactive,inactive,inactive,inactive,–,inactive,inactive,inactive
C=C(C)C1CCC2(C)OC2C1 (configuration not stated),–,–,inactive,inactive,–,inactive,–,inactive,inactive,–
CCC(C(=O)O)c1ccccc1 (configuration not stated),inactive,inactive,inactive,inactive,inactive,–,–,inactive,–,–
CCCCCCCCOC=O,–,–,inactive,inactive,–,inactive,–,inactive,inactive,–
CC(C)CS,–,–,inactive,inactive,–,inactive,–,inactive,inactive,–
CC(=O)C=CC1=C(C)CCCC1(C)C,–,–,inactive,inactive,–,inactive,–,inactive,inactive,–
c1ccccc1,inactive,inactive,inactive,inactive,inactive,inactive,–,inactive,inactive,inactive
CCc1ccccc1O,–,–,inactive,inactive,–,inactive,–,inactive,inactive,–
O=C(O)CCCCCCCCC(=O)O,–,–,inactive,inactive,–,inactive,–,inactive,inactive,–
